Calls of active or inactive are those of the source.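 Rule for the calls, unless noted: active = viability loss from added drug above about 55%, and viability with drug at most 40%, in both replicates (limit read from the data, passing the limit was not always enough); inconclusive = both conditions met in only one replicate; inactive = neither replicate meets both conditions.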
Key:
[1] = reducers of endogenous Her2 protein level, primary screen, SKBR3 breast tumor cells, AlphaScreen, ATP viability (AID 461;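 active = Her2 level under about 52% in both replicate screens, with viability over 70% of control, limit read from the data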;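 for Her2 level: lower value means less Her2 protein in the cells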;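 for viability: percent of carrier control wells set as 100% viability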); details: 18-24 h, measured here: SKBR3 viability, ATP luminescence, at 10 µM
[2] = target: Receptor tyrosine-protein kinase erbB-2 (Homo sapiens) (UniProt P04626); assay: as above; details: 18-24 h, at 10 µM, stronger effect = lower value
[3] = SK-BR-3 cell growth inhibitors, pilot screen, 24 h, human (AID 572;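 active = viability at or below 10% of carrier control in both of two separate runs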;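 note: compound exposure lasted between 18 and 24 h rather than exactly 24 h; 100% = carrier-treated control wells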); details: SK-BR-3 viability, CellTiter-Glo luminescence, at 10 µM, stronger effect = lower value
[4] = HUVEC growth inhibition – cell-based, human, primary screen (AID 575;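 active = viability at or below 30% in both replicate assays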;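 note: 100% = median of untreated cell wells with 0.1% DMSO on each plate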); details: HUVEC proliferation, CellTiter-Glo luminescence, 72 h; at 10 µM; stronger effect = lower value
Summary of the method: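 System – primary HUVEC, no more than 12 passages · Medium – Low-serum (2% FBS) EBM, supplemented · Times – 72 h exposure, 37 °C, 5% CO2, 30 min RT equilibration · Measured by – luminescent ATP assay · Read-out – % viability relative to median vehicle-well signal on each plate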

[5] = growth inhibitors of H69AR lung tumor, primary screen, human, duplicate replicates (AID 580;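 active = viability at or under a set limit in both replicates, limit being median viability minus 3 SD, cut at about 48% in these data, passing the limit was not always enough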;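 note: 100% = mean luminescence of untreated wells and 0% = no signal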); details: H69AR lung tumor cells viability, ATP luminescence, 72 h; at 10 µM; stronger effect = lower value
[6] = reversal of MRP1-mediated doxorubicin resistance, pilot screen, H69AR cells, doxorubicin co-treatment (AID 601); details: CellTiter-Glo, 72 h, at 10 µM; for differential viability (reversal): stronger effect = higher value
[7] = 384-well plate pilot, post-Golgi transport modulator project, inhibition of yeast transport mutant growth (AID 636; in the data active = inhibition above about 31%); details: absorbance 615 nm, about 18 h, stronger effect = higher value
[8] = growth suppression of yeast trafficking mutant, preliminary HTS, modulators of trafficking downstream of Golgi apparatus project, 1536-format plate, OD 615 nm (AID 637; in the data active = inhibition above about 30%); details: yeast transport mutant growth, absorbance 615 nm, 18 h; stronger effect = higher value
[9] = H69AR cells + 2 uM doxorubicin, measured here: viability with 2 uM doxorubicin, stronger effect = lower value
[10] = H69AR cells, compound alone cytotoxicity

Receptor tyrosine-protein kinase erbB-2 (Homo sapiens), sequence (P04626 whole entry, looked up): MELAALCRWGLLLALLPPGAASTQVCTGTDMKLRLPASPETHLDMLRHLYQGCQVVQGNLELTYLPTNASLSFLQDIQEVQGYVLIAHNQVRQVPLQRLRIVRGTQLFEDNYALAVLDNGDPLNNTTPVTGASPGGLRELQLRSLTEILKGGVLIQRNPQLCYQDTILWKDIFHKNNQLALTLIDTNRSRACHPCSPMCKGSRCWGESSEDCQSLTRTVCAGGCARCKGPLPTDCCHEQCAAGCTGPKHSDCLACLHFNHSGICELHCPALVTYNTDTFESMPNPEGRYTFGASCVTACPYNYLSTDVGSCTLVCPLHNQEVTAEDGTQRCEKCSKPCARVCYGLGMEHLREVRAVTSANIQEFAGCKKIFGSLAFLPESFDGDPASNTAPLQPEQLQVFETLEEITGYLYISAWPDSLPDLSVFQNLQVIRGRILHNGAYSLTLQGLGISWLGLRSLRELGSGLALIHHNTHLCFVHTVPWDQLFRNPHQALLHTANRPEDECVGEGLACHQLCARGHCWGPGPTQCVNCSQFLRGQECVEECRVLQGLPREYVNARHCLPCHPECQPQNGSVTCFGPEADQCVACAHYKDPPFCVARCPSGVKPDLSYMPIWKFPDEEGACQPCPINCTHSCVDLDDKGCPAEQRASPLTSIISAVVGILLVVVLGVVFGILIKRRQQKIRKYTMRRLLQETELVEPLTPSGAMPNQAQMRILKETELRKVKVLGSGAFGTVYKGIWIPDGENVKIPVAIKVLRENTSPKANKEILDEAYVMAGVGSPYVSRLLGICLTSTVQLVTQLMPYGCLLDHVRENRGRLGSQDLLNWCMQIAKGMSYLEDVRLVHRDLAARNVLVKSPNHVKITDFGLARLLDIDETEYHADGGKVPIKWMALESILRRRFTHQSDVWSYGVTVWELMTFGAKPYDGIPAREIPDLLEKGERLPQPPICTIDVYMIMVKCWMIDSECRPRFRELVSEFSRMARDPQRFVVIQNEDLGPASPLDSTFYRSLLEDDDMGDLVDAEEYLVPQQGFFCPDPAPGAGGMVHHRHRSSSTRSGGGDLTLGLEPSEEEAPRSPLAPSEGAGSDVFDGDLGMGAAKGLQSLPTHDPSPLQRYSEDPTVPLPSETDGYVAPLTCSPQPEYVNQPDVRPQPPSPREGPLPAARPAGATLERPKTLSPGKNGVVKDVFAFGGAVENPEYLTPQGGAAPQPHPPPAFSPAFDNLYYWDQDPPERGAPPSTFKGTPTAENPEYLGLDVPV

Row | Compound | viability [1] [%] | Her2 level [2] | viability [3] | viability [4] | viability [5] | differential viability (reversal) ([6]; H69AR cells + 2 uM doxorubicin) | viability [6, 9] [%] | viability [6, 10] [%] | inhibition [7] | inhibition [8]
1 | CCn1c(SCc2nc3ccccc3c(=O)[nH]2)nnc1-c1cccnc1 | 84.5 | 98% (inactive) | 84.5% (inactive) | 104% (inactive) | 95.2% (inactive) | 4.33% (inactive) | 90.9 | 95.2 | -0.13% (inactive) | -0.16% (inactive)
2 | COc1ccc(S(=O)(=O)Nc2ccc(F)c(F)c2)cc1Cl | 74 | 82.5% (inactive) | 74% (inactive) | 90.4% (inactive) | 90.2% (inactive) | -2.64% (inactive) | 92.8 | 90.2 | -4.59% (inactive) | 4.26% (inactive)
3 | Cc1nc(SCC(=O)N2CCC(C(N)=O)CC2)n[nH]1 | 94.5 | 108% (inactive) | 94.5% (inactive) | 109% (inactive) | 95.5% (inactive) | 3.98% (inactive) | 91.6 | 95.5 | -6.32% (inactive) | 1.45% (inactive)
4 | O=C(CSc1nnc(-c2cccnc2)o1)OC1CCCCC1 | 110 | 110% (inactive) | 110% (inactive) | 95.8% (inactive) | 101% (inactive) | 13.2% (inactive) | 87.9 | 101 | -7.87% (inactive) | 0.48% (inactive)
5 | Cn1cc(C(=O)c2ccc(F)cc2)cc1-c1nc2ccccc2n1C | 91 | 65% (inactive) | 91% (inactive) | 76% (inactive) | 102% (inactive) | 10% (inactive) | 92 | 102 | -0.4% (inactive) | 1.64% (inactive)
6 | CCOC(=O)c1c(C)[nH]c(C)c1C(=O)COc1ccc(NC(=O)c2ccco2)cc1 | 88.5 | 102% (inactive) | 88.5% (inactive) | 91.8% (inactive) | 86.9% (inactive) | -6.89% (inactive) | 93.8 | 86.9 | -1.43% (inactive) | 3.65% (inactive)
7 | CCn1cc(C(=O)Nc2cc3c(cc2NC(C)=O)OCCO3)c(=O)c2ccc(C)nc21 | 96.5 | 100% (inactive) | 96.5% (inactive) | 106% (inactive) | 91% (inactive) | -4.02% (inactive) | 95 | 91 | -6.13% (inactive) | 0.48% (inactive)
8 | CCN1C(=O)N(CC)C2C1N(C(C)=O)C(=O)N2C(C)=O (stereo not given) | 107 | 102% (inactive) | 107% (inactive) | 104% (inactive) | 94.8% (inactive) | 11.9% (inactive) | 83 | 94.8 | -5.66% (inactive) | -2.18% (inactive)
9 | C=Cn1c(C(=O)O)cc(CC)c1-c1ccccc1 | 96 | 101% (inactive) | 96% (inactive) | 100% (inactive) | 106% (inactive) | 2.8% (inactive) | 104 | 106 | -4.4% (inactive) | -7.42% (inactive)
10 | Cc1nn(S(=O)(=O)N2CCCCC2)c(C)c1Br | 95 | 130% (inactive) | 95% (inactive) | 96.2% (inactive) | 102% (inactive) | 5.13% (inactive) | 97.1 | 102 | -1.41% (inactive) | -6.17% (inactive)
11 | CSc1ccc(-c2nc(CSCC(=O)N3CCOCC3)c(C)o2)cc1 | 102 | 91% (inactive) | 102% (inactive) | 85.2% (inactive) | 103% (inactive) | 6.36% (inactive) | 97.1 | 103 | -0.67% (inactive) | -2.26% (inactive)
12 | O=C(Nc1ccc(F)cc1)c1cccc2c1C(=O)N(Cc1ccccn1)C2 | 95.5 | 90% (inactive) | 95.5% (inactive) | 87.5% (inactive) | 96% (inactive) | 16.1% (inactive) | 79.9 | 96 | -0.92% (inactive) | -3.06% (inactive)
13 | O=C(C1CCN(S(=O)(=O)Cc2ccccc2)CC1)N1CCN(c2ncccn2)CC1 | 83 | 108% (inactive) | 83% (inactive) | 115% (inactive) | 112% (inactive) | 22.3% (inactive) | 90 | 112 | -0.39% (inactive) | -2.36% (inactive)
14 | Cc1ccc(S(=O)(=O)N2CCOCC(=O)NCCOCCNC(=O)COCC2)cc1 | 93.5 | 102% (inactive) | 93.5% (inactive) | 95.4% (inactive) | 106% (inactive) | 8.95% (inactive) | 96.9 | 106 | -4.13% (inactive) | -4.26% (inactive)
